In brackets after ≈: the same amount, converted by molar mass. Activity calls are given as the source filed them. The rule behind the calls is not given here.
Assays:
[1] = Membrane permeability of the compound by PAMPA; format: ADME; details: read-out: permeability
[2] = biological target: Somatostatin receptor type 4 (Homo sapiens) (UniProt P31391); experiment: Antagonist activity at human SST4 receptor expressed in CHO cells assessed as inhibition of forskolin-induced cAMP accumulation by FRET assay; format: functional, cell-based
Chain of Somatostatin receptor type 4 (Homo sapiens) (P31391 whole entry): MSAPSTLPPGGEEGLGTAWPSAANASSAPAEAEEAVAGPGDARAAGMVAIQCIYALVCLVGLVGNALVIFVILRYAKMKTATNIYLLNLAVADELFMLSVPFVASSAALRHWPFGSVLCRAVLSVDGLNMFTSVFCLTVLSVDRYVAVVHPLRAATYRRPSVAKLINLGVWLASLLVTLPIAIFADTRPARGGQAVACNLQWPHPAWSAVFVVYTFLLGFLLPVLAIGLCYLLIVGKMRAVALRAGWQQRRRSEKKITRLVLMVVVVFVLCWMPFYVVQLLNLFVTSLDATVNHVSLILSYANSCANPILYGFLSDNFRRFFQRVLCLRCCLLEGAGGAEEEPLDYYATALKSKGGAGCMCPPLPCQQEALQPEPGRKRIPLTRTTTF

[3] = Solubility of the compound in 50 mM phosphate buffer at pH 6.5 by lyophilisation solubility assay; format: physicochemical
How it was run: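 Compound taken from DMSO stock solution, lyophilized, then dissolved in 50 mM phosphate buffer at pH 6.5; dissolved amount read spectrophotometrically.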

[4] = Octanol-TAPSO distribution coefficient, log D of the compound at pH 7.4 by spectrophotometric analysis; format: physicochemical; details: octanol/TAPSO buffer
How it was run: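 Octanol/50 mM TAPSO buffer at pH 7.4 containing 5% (v/v) DMSO; partitioning read spectrophotometrically.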

Homo sapiens = organism: Homo sapiens; experiment: Selectivity ratio of human SST1 receptor to human SST5 receptor
[5] = biological target: Somatostatin receptor type 3 (Homo sapiens) (UniProt P32745); experiment: Antagonist activity at human SST3 receptor expressed in CHO cells assessed as inhibition of forskolin-induced cAMP accumulation by FRET assay; format: functional, cell-based
Chain of Somatostatin receptor type 3 (Homo sapiens) (P32745 whole entry): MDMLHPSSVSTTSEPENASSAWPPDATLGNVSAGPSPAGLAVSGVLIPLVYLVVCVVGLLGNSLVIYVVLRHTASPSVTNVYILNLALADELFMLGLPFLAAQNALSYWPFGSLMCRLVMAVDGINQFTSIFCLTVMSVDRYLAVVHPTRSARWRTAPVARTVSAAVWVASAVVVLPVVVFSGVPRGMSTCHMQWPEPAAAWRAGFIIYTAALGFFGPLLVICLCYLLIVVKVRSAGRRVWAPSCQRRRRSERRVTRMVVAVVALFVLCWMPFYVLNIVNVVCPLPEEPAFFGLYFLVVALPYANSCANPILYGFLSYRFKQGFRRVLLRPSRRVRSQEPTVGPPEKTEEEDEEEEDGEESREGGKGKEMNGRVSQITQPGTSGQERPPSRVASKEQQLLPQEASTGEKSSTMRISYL

[6] = biological target: T1, Somatostatin receptor type 5 (Homo sapiens, UniProt P35346); experiment: Displacement of radio labeled 11 Tyr SST14 from human SST5 receptor expressed in CHO cells; format: cell-based
T1 sequence (P35346 whole entry): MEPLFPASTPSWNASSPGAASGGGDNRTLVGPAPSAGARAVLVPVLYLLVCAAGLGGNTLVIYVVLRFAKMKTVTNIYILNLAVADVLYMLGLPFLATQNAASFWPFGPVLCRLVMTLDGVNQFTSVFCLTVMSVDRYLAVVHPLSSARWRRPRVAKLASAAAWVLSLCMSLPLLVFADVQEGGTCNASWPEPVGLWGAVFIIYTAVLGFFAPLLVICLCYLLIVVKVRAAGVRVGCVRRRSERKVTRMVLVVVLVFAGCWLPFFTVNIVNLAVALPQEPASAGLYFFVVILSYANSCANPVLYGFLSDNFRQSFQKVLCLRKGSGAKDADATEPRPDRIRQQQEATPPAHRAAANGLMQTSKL
How it was run: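 Membranes from SST5-expressing cells, made by sonication, incubated with radiolabeled 11Tyr SST-14 and varying test compound; non-specific binding defined with unlabeled SST-14. Incubation stopped by glass-fiber filtration, bound radioactivity counted; IC50 and Ki derived.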

[7] = biological target: T1, Somatostatin receptor type 5; experiment: Antagonist activity at human SST5 receptor expressed in CHO cells assessed as inhibition of forskolin-induced cAMP accumulation by FRET assay; format: functional, cell-based
[8] = Dissociation constant, pKa of the compound by spectrophotometric analysis; format: physicochemical
How it was run: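 Measured spectrophotometrically in SGA buffer with 10% (v/v) methanol, ionic strength 150 mM; value refers to the piperidine nitrogen.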

[9] = biological target: Somatostatin receptor type 2 (Homo sapiens) (UniProt P30874); experiment: Antagonist activity at human SST2 receptor expressed in CHO cells assessed as inhibition of forskolin-induced cAMP accumulation by FRET assay; format: functional, cell-based
Chain of Somatostatin receptor type 2 (Homo sapiens) (P30874 whole entry): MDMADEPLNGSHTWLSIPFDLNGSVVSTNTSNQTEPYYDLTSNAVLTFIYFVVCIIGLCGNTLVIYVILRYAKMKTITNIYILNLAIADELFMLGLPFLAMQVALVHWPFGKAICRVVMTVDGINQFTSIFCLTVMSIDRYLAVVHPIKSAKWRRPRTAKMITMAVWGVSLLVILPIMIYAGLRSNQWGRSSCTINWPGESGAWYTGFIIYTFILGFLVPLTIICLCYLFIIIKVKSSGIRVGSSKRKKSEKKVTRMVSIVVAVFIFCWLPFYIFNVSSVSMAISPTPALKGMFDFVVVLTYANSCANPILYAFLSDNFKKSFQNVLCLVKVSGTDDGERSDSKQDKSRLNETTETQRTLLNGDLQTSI

[10] = biological target: Histamine H1 receptor (Homo sapiens) (UniProt P35367); experiment: Inhibition of human histamine H1 receptor ar 3 uM
Chain of Histamine H1 receptor (Homo sapiens) (P35367 whole entry): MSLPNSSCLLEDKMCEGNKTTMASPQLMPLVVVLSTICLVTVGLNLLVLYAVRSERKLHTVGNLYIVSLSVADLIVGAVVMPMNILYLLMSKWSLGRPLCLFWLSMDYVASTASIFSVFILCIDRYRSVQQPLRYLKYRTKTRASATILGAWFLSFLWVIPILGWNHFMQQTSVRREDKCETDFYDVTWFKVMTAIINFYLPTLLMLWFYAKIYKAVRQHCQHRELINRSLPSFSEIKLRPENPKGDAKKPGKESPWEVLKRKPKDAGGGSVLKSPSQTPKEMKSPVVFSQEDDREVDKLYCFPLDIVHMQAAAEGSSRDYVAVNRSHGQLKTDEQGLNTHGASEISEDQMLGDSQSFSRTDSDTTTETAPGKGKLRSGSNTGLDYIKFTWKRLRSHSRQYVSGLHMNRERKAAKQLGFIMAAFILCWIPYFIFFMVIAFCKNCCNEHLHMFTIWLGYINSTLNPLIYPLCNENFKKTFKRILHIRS

Compound | Papp [1] | Activity [2] | solubility [3] | logD [4] | Selectivity ratio (Homo sapiens) | Activity [5] | Ki [6] | EC50 [7] | pKa [8] | Activity [9] | inhibition [10]
CCOc1cc(CN2CCC(NC(=O)c3ccc(N)nc3)CC2)cc(OCc2ccccc2)c1-c1ccc(F)cc1 | 0.14 ×10⁻⁶ cm/s | inactive | 5 µg/mL (≈ 9.01 µM) | 3.94 | 660 | inactive | 6.7 nM | > 1000 nM | 7.66 | inactive | -1.2%
CCOc1cc(CN2CCC[C@@H](NC(=O)c3cncc(C)c3)CC2)cc(OCC)c1F | – | – | – | – | 253 | – | 22 nM | – | – | – | 58%
CCOc1cc(CN2CCC(NC(=O)c3ccc(NC)nc3)CC2)cc(OCC)c1F | 2.98 ×10⁻⁶ cm/s | – | 330 µg/mL (≈ 767 µM) | 2.66 | > 500 | – | 18 nM | > 1000 nM | 7.83 | – | 55%
CCOc1cc(CN2CCC(NC(=O)c3ccc(N)nc3)CC2)ccc1C | 2.4 ×10⁻⁶ cm/s | – | 375 µg/mL (≈ 1020 µM) | 2.24 | > 500 | – | 19 nM | > 1000 nM | 8.27 | – | 85%
CCOc1cc(CN2CCC(NC(=O)c3cncc(C)c3)CC2)cc(OCC)c1-n1ccnc1 | 3.17 ×10⁻⁶ cm/s | – | 473 µg/mL (≈ 1020 µM) | 2.61 | 213 | – | 11 nM | > 1000 nM | 7.34 | – | 33%
CCOc1cc(CN2CCC(NC(=O)c3cncc(C)c3)CC2)cc(OCC)c1Cl | 3.82 ×10⁻⁶ cm/s | – | 216 µg/mL (≈ 500 µM) | 3.43 | – | – | 4.4 nM | > 1000 nM | 7.46 | – | –
CCOc1cc(CN2CCC[C@@H](NC(=O)c3cncc(C)c3)CC2)ccc1Cl | – | – | – | – | 175 | – | 18 nM | – | – | – | 98%
CCOc1cc(CN2CCC(NC(=O)c3cncc(C)c3)CC2)ccc1-c1ccc(F)cc1 | 1.32 ×10⁻⁶ cm/s | – | 101 µg/mL (≈ 226 µM) | 4.1 | 84 | – | 4.9 nM | > 1000 nM | 7.87 | – | 89%
CCOc1cc(CN2CCC(NC(=O)c3cncc(C)c3)CC2)cc(OCC)c1-c1ccc(OC(F)(F)F)cc1 | – | – | < 1 µg/mL | > 4 | 743 | – | 2.4 nM | > 1000 nM | – | – | 12%
CCOc1cc(CN2CCC(NC(=O)c3cncc(C)c3)CC2)cc(OCC)c1C | 2.36 ×10⁻⁶ cm/s | – | 106 µg/mL (≈ 258 µM) | 3.61 | – | – | 4 nM | – | 7.92 | – | –
CCOc1cc(CN2CCC[C@@H](NC(=O)c3cncc(C)c3)CC2)ccc1C | – | – | – | – | 256 | – | 22 nM | – | – | – | 97%
CCOc1cc(CN2CCC(NC(=O)c3ccc(N)nc3)CC2)cc(OCC)c1-c1ccc(F)cc1 | 1.39 ×10⁻⁶ cm/s | – | 123 µg/mL (≈ 250 µM) | 3.15 | 407 | – | 7.1 nM | > 1000 nM | 7.86 | – | 4.7%
CCOc1cc(CN2CCC(NC(=O)c3cncc(C)c3)CC2)cc(OCC)c1-c1ccc(F)cc1 | 0.46 ×10⁻⁶ cm/s | – | 94 µg/mL (≈ 191 µM) | 4.01 | 59 | – | 4.4 nM | > 1000 nM | 7.69 | – | 5.9%
CCOc1cc(CN2CCC(NC(=O)c3ccc(Cl)nc3)CC2)cc(OCC)c1-c1ccc(F)cc1 | – | – | 76 µg/mL (≈ 148 µM) | 3.55 | 54 | – | 7.9 nM | > 1000 nM | 7.8 | – | 7.1%
CCOc1cc(CN2CCC[C@H](NC(=O)c3cncc(C)c3)CC2)ccc1Cl | – | – | – | – | – | – | 637 nM | – | – | – | –
CCOc1cc(CN2CCC(NC(=O)c3ccc(NC)nc3)CC2)cc(OCC)c1-c1ccc(F)cc1 | 1.23 ×10⁻⁶ cm/s | – | 153 µg/mL (≈ 302 µM) | 3.83 | 211 | – | 2.5 nM | > 1000 nM | 7.86 | – | 11%
CCOc1cc(CN2CCC(NC(=O)c3cncc(C)c3)CC2)cc(OCC)c1F | 3.48 ×10⁻⁶ cm/s | – | 443 µg/mL (≈ 1070 µM) | 2.9 | 180 | – | 25 nM | > 1000 nM | 7.7 | – | 25%
CCOc1cc(CN2CCC(NC(=O)c3cncc(C)c3)CC2)ccc1Cl | 1.93 ×10⁻⁶ cm/s | – | 172 µg/mL (≈ 443 µM) | 3.05 | 335 | – | 15 nM | – | 7.63 | – | –
CCOc1cc(CN2CCC(NC(=O)c3cncc(C)c3)CC2)cc(OCC)c1-c1ccccc1 | 0.64 ×10⁻⁶ cm/s | – | 152 µg/mL (≈ 321 µM) | 3.73 | 224 | – | 5.4 nM | > 1000 nM | 7.74 | – | -1.2%
CCOc1cc(CN2CCCC(NC(=O)c3ccc(N)nc3)CC2)cc(F)c1F (racemic) | – | inactive | – | – | – | inactive | 436 nM | > 1000 nM | – | inactive | –
CCOc1cc(CN2CCC(NC(=O)c3cncc(C)c3)CC2)ccc1-c1ccc(C(F)(F)F)cc1 | 0.03 ×10⁻⁶ cm/s | – | < 1 µg/mL | > 4 | 89 | – | 11 nM | – | 7.96 | – | 48%
CCOc1cc(CN2CCC(NC(=O)c3ccc(NC(C)C)nc3)CC2)cc(OCC)c1F | 2.41 ×10⁻⁶ cm/s | – | > 520 µg/mL | 3.39 | 141 | – | 6.3 nM | > 1000 nM | 7.84 | – | 35%
CCOc1cc(CN2CCC(NC(=O)c3ccc(NC)nc3)CC2)cc(OCC)c1-c1ccccc1 | 2.07 ×10⁻⁶ cm/s | – | 155 µg/mL (≈ 317 µM) | 3.13 | 439 | – | 6.9 nM | > 1000 nM | 7.9 | – | 13%
CCOc1cc(CN2CCC(NC(=O)c3cncc(C)c3)CC2)ccc1C | 2.94 ×10⁻⁶ cm/s | – | > 433 µg/mL | 3.03 | > 500 | – | 21 nM | – | 8.08 | – | 81%
CCOc1cc(CN2CCCC(NC(=O)c3cncc(C)c3)CC2)cc(OCC)c1-c1ccc(F)cc1 (racemic) | 1.56 ×10⁻⁶ cm/s | – | 81 µg/mL (≈ 160 µM) | 3.31 | 86 | – | 9.3 nM | > 1000 nM | 8.34 | – | 54%
CCOc1cc(CN2CC(NC(=O)c3cncc(C)c3)C2)cc(OCC)c1F | 1.93 ×10⁻⁶ cm/s | – | > 499 µg/mL | 2.44 | – | – | > 1000 nM | – | 7.19 | – | –
